Test results as given in ChEMBL document CHEMBL5712893, “Multiple Histone Lysine Methyltransferases Are Required for the Establishment and Maintenance of HIV-1 Latency” (2017).
Active and inactive are the calls of the source. The rule behind the calls is not given here.

What was measured:
[1] = system: Human immunodeficiency virus 1; experiment: Reactivation of HIV-1 latent proviruses in Th17 resting memory T cells by measuring pSer175 CDK9 level treated at 100 nM for 96 hrs by FACS analysis (reference value: 0.76%); type: functional
Method in brief: (§1)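 Naive CD4+ T cells from healthy-donor PBMCs were activated with CD3/CD28 beads, polarized to Th17, and infected with VSV-G-pseudotyped Nef+ HIV-1 expressing CD8a-d2EGFP. Infected cells were CD8a-selected and made quiescent for 2 weeks in IL-2 (15 IU/ml) plus IL-23 ([…]). Cells were then exposed to compound for 96 h. Nef and pSer175-CDK9 were read by FACS, and viability by propidium iodide.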

[2] = system: Human immunodeficiency virus 1; experiment: Reactivation of HIV-1 latent proviruses in Th17 resting memory T cells after PRC2 KD infected with vesicular stomatitis virus G-pseudotyped HIV-1 at 10 nM by FACS analysis; type: functional; method in brief: as §1
[3] = system: Human immunodeficiency virus 1; experiment: Reactivation of HIV-1 latent proviruses in Th17 resting memory T cells by measuring pSer175 CDK9 level treated at 10 nM for 96 hrs by FACS analysis (reference value: 0.76%); type: functional
[4] = system: Human immunodeficiency virus 1; experiment: Reactivation of latent proviruses in human Th17 cells infected with HIV-1 assessed as Nef and pSer175-CDK9 levels at 100 nM after 72 hrs by FACS analysis; type: functional
Method in brief: (§2)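 Th17 cells exposed to inhibitor (100 nM) for 72 h, then infected with HIV-1. Infected cells kept under low-cytokine conditions to enter quiescence, with drug replenished every 72 h. On day 26, cells washed free of drug and induced with CD3/CD28 beads, IL-15 (50 ng/ml) or ConA (5 µg/ml). Nef and pSer175-CDK9 read by FACS; DMSO-pretreated control.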

[5] = system: Human immunodeficiency virus 1; experiment: Reactivation of quiescent HIV-1 infected in human Th17 cells stimulated by IL-15 treated at 100 nM for 72 hrs followed by viral infection replenishment of drug medium every 72 hrs for 26 days by FACS analysis relative to control; type: functional; method in brief: as §2
[6] = system: Human immunodeficiency virus 1; experiment: Reactivation of HIV-1 latent proviruses in Th17 resting memory T cells by measuring pSer175 CDK9 level treated at 1 uM for 96 hrs by FACS analysis (reference value: 0.76%); type: functional; method in brief: as §1
[7] = system: Human immunodeficiency virus 1; experiment: Reactivation of HIV-1 latent proviruses in Th17 resting memory T cells by measuring pSer175 CDK9 level treated at 1 uM for 96 hrs by FACS analysis (reference value: 1.59%); type: functional; method in brief: as §1
[8] = system: Human immunodeficiency virus 1; experiment: Reactivation of HIV-1 latent proviruses in Th17 resting memory T cells by measuring pSer175 CDK9 level treated at 100 nM for 96 hrs by FACS analysis (reference value: 1.59%); type: functional; method in brief: as §1
[9] = system: Human immunodeficiency virus 1; experiment: Reactivation of HIV-1 latent proviruses in Th17 resting memory T cells by measuring pSer175 CDK9 level treated at 10 nM for 96 hrs by FACS analysis (reference value: 1.59%); type: functional
[10] = system: Human immunodeficiency virus 1; experiment: Antiviral activity against HIV-1 in human Jurkat T cells assessed as reduction GFP positive cells at 1 uM for 18 hrs; type: functional, organism-based
Method in brief: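 Jurkat E6 cells pretreated overnight with inhibitor (5 µM; DZNep 5 or 10 µM; phenelzine 250 µM), washed twice with PBS, then spinoculated with VSV-G-pseudotyped HIV-1 (d2EGFP-Nef). Three days later, silent proviruses induced with 1 µM SAHA for 18 h. d2EGFP measured by FACS. Relative silencing is the % silent virus (SAHA-stimulated minus untreated GFP+), divided by scrambled/untreated control. Two independent experiments, SEM.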

[11] = system: Human immunodeficiency virus 1; experiment: Reactivation of HIV-1 infected in human Jurkat cells at 1 uM measured after 7 days by FACS analysis relative to control; type: functional; details: time 7 day
Method in brief: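 E4 Jurkat cells carrying latent d2EGFP HIV-1, infected with shRNA or CRISPR-Cas9 lentivirus. Seven days post-infection, stimulated overnight with SAHA (1 µM), anti-CD3 (0.125 µg/ml) plus anti-CD28 (1 µg/ml), or TNF-α (1 ng/ml). d2EGFP-positive cells quantified by FACS. Three separate experiments, SEM.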

[12] = system: Human immunodeficiency virus 1; experiment: Reactivation of HIV-1 latent proviruses in Th17 resting memory T cells by measuring pSer175 CDK9 level treated at 100 nM for 96 hrs by FACS analysis (reference value: 1.07%); type: functional
[13] = system: Human immunodeficiency virus 1; experiment: Reactivation of HIV-1 latent proviruses in Th17 resting memory T cells by measuring pSer175 CDK9 level treated at 10 nM for 96 hrs by FACS analysis (reference value: 1.07%); type: functional
[14] = system: Human immunodeficiency virus 1; experiment: Reactivation of HIV-1 latent proviruses in Th17 resting memory T cells after PRC2 KD infected with vesicular stomatitis virus G-pseudotyped HIV-1 at 100 nM by FACS analysis relative to control; type: functional
Method in brief: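 Th17 cells were pretreated with 100 nM compound for 72 h, then infected with VSV-G-pseudotyped HIV-1 and cultured under low-cytokine conditions to force quiescence, with drug replenished every 72 h. On day 26 the drug was washed out and cells were induced with CD3/CD28 beads, IL-15 (50 ng/ml) or ConA (5 µg/ml). Nef and pSer175-CDK9 were read by FACS against DMSO-pretreated cells.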

[15] = system: Human immunodeficiency virus 1; experiment: Reactivation of HIV-1 latent proviruses in Th17 resting memory T cells by measuring pSer175 CDK9 level treated at 1 uM for 96 hrs by FACS analysis (reference value: 1.07%); type: functional; method in brief: as §1

Row | Structure (SMILES) | Activity [1] [%] | Activity [2] [%] | Activity [3] [%] | Activity [4] [%] | Activity [5] [%] | Activity [6] [%] | Activity [7] [%] | Activity [8] [%] | Activity [9] [%] | Activity [10] | Activity [11] [%] | Activity [12] [%] | Activity [13] [%] | Activity [14] [%] | Activity [15] [%]
1 | CCN(c1cc(-c2ccc(CN3CCOCC3)cc2)cc(C(=O)NCc2c(C)cc(C)[nH]c2=O)c1C)C1CCOCC1 [TAZEMETOSTAT] | 29.17 | 20 | 16.28 | ~10 | 40 | 27.81 |  |  |  |  |  |  |  |  | 
2 | COc1cc2c(NC3CCN(C(C)C)CC3)nc(C3CCCCC3)nc2cc1OCCCN1CCCC1 |  | 35 |  | ~4 | 22 |  | 34.92 | 32.18 | 22.84 |  |  |  |  |  | 
3 | O=C(CCCCCCC(=O)Nc1ccccc1)NO [VORINOSTAT] |  |  |  |  |  |  |  |  |  | Active | ~30 |  |  |  | 
4 | CCCc1cc(C)[nH]c(=O)c1CNC(=O)c1cc(-c2ccnc(N3CCN(C)CC3)c2)cc2c1cnn2C(C)C |  | 20 |  | ~8 | 27 |  |  |  |  |  |  | 24.13 | 22.31 | 24.15 | 29.11
